According to paper PMC7083616 (Science Advances, 2020):

How the values were obtained:
[1] = target: T1, ~55-kDa band (TrxR1) in A549 cell lysates (Homo sapiens, UniProt Q16881); assay: DG-8 competition assay in A549 cell lysates; format: binding; conditions: compound 0.5 to 50 μM 30 min, then DG-8 5 μM 30 min
T1 sequence (Q16881 1-499 isoform Q16881-5): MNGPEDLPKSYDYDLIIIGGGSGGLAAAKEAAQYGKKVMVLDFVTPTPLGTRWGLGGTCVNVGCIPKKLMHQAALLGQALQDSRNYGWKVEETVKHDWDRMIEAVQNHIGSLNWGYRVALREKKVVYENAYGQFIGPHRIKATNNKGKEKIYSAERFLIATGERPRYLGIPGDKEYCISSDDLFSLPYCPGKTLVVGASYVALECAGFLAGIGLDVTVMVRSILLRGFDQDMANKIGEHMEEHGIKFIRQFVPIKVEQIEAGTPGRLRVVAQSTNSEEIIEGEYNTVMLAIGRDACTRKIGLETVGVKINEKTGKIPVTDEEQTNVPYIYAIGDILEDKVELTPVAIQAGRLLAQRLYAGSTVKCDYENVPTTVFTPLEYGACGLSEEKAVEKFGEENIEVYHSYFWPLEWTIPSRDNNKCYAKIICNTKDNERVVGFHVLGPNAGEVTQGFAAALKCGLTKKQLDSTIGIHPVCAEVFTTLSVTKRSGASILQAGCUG
How it was run: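 A549 lysate (30 μg) was preincubated with test compound (0.5 to 50 μM) for 30 min, then with the dansyl-tagged probe (5 μM) for 30 min. Samples in LDS buffer with 100 mM DTT were heated at 95°C for 5 min and run on 10% bis-tris gels. The ~55-kDa band was imaged by UV dansyl fluorescence.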

[2] = target: T2, TrxR1 (Homo sapiens, UniProt Q16881); assay: Recombinant TrxR1 insulin reduction assay; format: biochemical; conditions: with NADPH, Trx1 used to reduce insulin
T2 sequence (Q16881 1-499 isoform Q16881-5): T1 sequence (Q16881 1-499 isoform Q16881-5)
How it was run: (§1)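 Test compound was preincubated for 75 min with 10 nM TrxR1 or 10 nM TrxR2, plus BSA (0.1 mg/ml) and 250 μM NADPH. Then 25 μM Trx1 (TrxR1) or Trx2 (TrxR2) and 160 μM insulin were added. NADPH consumption was followed at A340 for 20 min.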

[3] = target: TrxR2 (Homo sapiens, UniProt Q9NNW7); assay: Recombinant TrxR2 insulin reduction assay; format: biochemical; conditions: with NADPH, Trx2 used to reduce insulin
TrxR2, sequence (Q9NNW7 37-524, species assumed): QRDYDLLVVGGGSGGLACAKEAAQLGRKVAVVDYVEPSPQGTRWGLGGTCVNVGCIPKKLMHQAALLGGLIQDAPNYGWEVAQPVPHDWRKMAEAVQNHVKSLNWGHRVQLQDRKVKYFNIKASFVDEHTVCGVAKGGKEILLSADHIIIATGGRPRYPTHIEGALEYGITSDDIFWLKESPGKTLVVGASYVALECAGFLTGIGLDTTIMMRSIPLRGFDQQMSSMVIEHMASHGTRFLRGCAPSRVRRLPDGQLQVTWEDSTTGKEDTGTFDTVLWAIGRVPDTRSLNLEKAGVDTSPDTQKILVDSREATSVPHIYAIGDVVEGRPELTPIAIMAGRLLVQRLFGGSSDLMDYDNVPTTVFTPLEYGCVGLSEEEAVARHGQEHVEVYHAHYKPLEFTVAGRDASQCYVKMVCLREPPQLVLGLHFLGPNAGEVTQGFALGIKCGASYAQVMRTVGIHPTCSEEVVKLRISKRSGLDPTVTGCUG
How it was run: as §1

[4] = target: T2, TrxR1; assay: Cellular TrxR1 activity, Trx1-linked insulin end point assay; format: cell-based; conditions: FaDu cells, 1 μM, 3 hours
How it was run: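 FaDu cells were seeded at 400,000 per well and treated 24 h later for 3 h at 37°C. Cells were lysed in modified RIPA buffer and protein measured by BCA. Lysate was incubated with 0.16 mM insulin, 0.33 mM NADPH and 16 μM Trx1 in TE buffer (pH 7.5) at 37°C for 0–90 min. Each time point was stopped with 7.2 M guanidine-HCl/2.5 mM DTNB and read at A412. Activity came from the A412 rise against a pure-enzyme standard curve; n = 3.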

[5] = tested on: Nrf2; assay: pTRAF reporter, Nrf2 transcriptional activity; format: cell-based, human; conditions: HEK293 cells, 1 μM, 24 hours
How it was run: (§2)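 HEK293 cells were seeded at 20,000 per well on collagen I-coated plates. The next day, they were transfected overnight with 50 ng of the pTRAF-Nrf2/HIF/NFκB vector using Turbofect. Cells were then exposed for 24 h to 1 μM test compound. Positive controls were auranofin (1 μM) for Nrf2 and TNF-α (20 ng/ml) for NFκB. After 30 min Hoechst (40 ng/ml), per-well reporter fluorescence was quantified by high-content imaging.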

[6] = tested on: NFκB; assay: pTRAF reporter, NFκB transcriptional activity; format: cell-based, human; conditions: HEK293 cells, 1 μM, 24 hours
How it was run: as §2

[7] = tested on: STAT-driven luciferase expression; assay: STAT-dependent luciferase in HEK293-shScramble and HEK293–shPrx1 + Prx2; format: cell-based, human; conditions: IL6 50 ng/ml + sIL6R 100 ng/ml

| Structure (SMILES) | competition with DG-8 for binding to the ~55-kDa band [1] | inhibition of recombinant TrxR1 activity [2] | inhibition of recombinant TrxR2 activity [3] | effect on cellular TrxR1 activity [4] | Nrf2 activation [5] | inhibition of cellular TrxR1 activity [4] | NFκB activation [6] | luciferase inhibition in control versus Prx1 + Prx2 knockdown cells [7] |
| --- | --- | --- | --- | --- | --- | --- | --- | --- |
| CC(=O)OC[C@H]1O[C@@H]([S-])[C@H](OC(C)=O)[C@@H](OC(C)=O)[C@@H]1OC(C)=O.CCP(CC)CC.[Au+] [auranofin] | potently outcompeted the probe | potently inhibited the activity of TrxR1 | the only compound that inhibited TrxR2 | – | – | – | – | – |
| CN(CC(=O)N(Cc1ccc(C2CCCCC2)cc1)c1ccc(C(=O)O)c(O)c1)S(=O)(=O)c1c(F)c(F)c(F)c(F)c1F [BP1-102] | not able to compete with the probe | did not fully inhibit the enzymatic activity of TrxR1 | – | did not appreciably alter the TrxR1 activity | did not activate Nrf2 | – | – | – |
| O=[N+]([O-])c1ccc2c(c1)S(=O)(=O)C=C2 [Stattic] | could compete with DG-8 for binding | potently inhibited the activity of TrxR1 | – | – | clearly triggered Nrf2 activation | approximately 40% | little effect on NFκB activation | more potently inhibited luciferase expression in the control cells |
| COc1ccc([N+](=O)[O-])c(S(=O)(=O)c2ccc(Cl)cc2)n1 [TRi-1] | potently outcompeted the probe | – | – | – | – | – | – | more potently inhibited luciferase expression in the control cells |
